Assay results published in ChEMBL document CHEMBL4007447, “Synthesis, biological evaluation and molecular docking study of N-(2-methoxyphenyl)-6-((4-nitrophenyl)sulfonyl)benzamide derivatives as potent HIV-1 Vif antagonists” (Eur J Med Chem, 2017).
≈ marks a conversion by molar mass, not a printed value. Calls of active or inactive are those of the source. The rule behind the calls is not given here.

Columns and labels:
[1] = Cytotoxicity against human H9 cells assessed as reduction in cell viability after 7 days by MTT assay; assay type: cell-based
Method in brief: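 MTT viability assay. H9 at 4×10^4 cells/well or PHA-stimulated PBMCs at 5×10^5 cells/well were incubated with serially diluted compound at 37 °C, 5% CO2 for seven days before MTT read-out. CC50 was calculated; mean ± standard deviation of three separate experiments.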

[2] = tested on: Human immunodeficiency virus 1; experiment: Antiviral activity against HIV1 subtype B NL4-3 infected in human H9 cells assessed as reduction in p24 level after 7 days by ELISA; assay type: functional, cell-based; conditions: Human immunodeficiency virus 1, subtype B NL4-3, H9, 168 h
Method in brief: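 H9 cells infected with NL4-3 at MOI 0.03 for 2 h, washed three times, then seeded at 4×10^4 cells/well with serially diluted compound. Incubated 7 days; supernatant p24 measured by in-house ELISA and EC50 calculated. Three separate experiments, mean ± standard deviation.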

[3] = Therapeutic index, ratio of CC50 for human H9 cells to EC50 for HIV1 subtype B NL4-3 infected in human H9 cells
Method in brief: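 Ratio of CC50 to EC50, both measured in H9 cells: MTT cytotoxicity over seven days, and p24 ELISA after 7 days of NL4-3 infection at MOI 0.03.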

[4] = Aqueous solubility in water after 24 to 72 hrs by HPLC based shake flask method; assay type: physicochemical
Method in brief: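 Equilibrium shake-flask solubility: excess compound placed in water, methanol, ethanol, acetonitrile, ethyl acetate or acetone and shaken 24-72 h at 25 °C. Filtered through 0.22 μm membrane, diluted, and quantified by HPLC on a C18 column with methanol/water 70/30 mobile phase and UV 251 nm. n=3, mean ± SD.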

[5] = tested on: Human immunodeficiency virus 1; experiment: Inhibition of HIV1 Vif expressed in TREX-hVif-15 cells co-expressing EYFP-N1-tagged human A3G assessed as reduction in Vif-mediated A3G degradation at 5 to 20 ug/ml after 48 hrs by flow cytometry; assay type: cell-based
Method in brief: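 TREX-hvif-15 cells, in which Vif is under Tet-On control, were plated at 2×10^5 cells/well and grown overnight. At about 80% confluence they were transfected with EYFP-N1-hA3G. After 6 h the cells were washed, and compounds at varied concentrations were added together with doxycycline to induce Vif. Cells were trypsin-harvested 48 h post-transfection, and EYFP-positive cells were measured by flow cytometry. The no-Vif condition was set to 100%.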

| Structure (SMILES) | EC50 [2] | solubility thermodynamic [4] | CC50 at 168 h [1] | Ratio CC50/EC50 [3] | inhibition [5] |
| --- | --- | --- | --- | --- | --- |
| COc1ccccc1NC(=O)c1cc(N(C)C)ccc1Sc1ccc([N+](=O)[O-])cc1 | 233 µM | – | 182 µM | 0.781 | – |
| COc1ccccc1NC(=O)c1cc(NC(C)=O)ccc1Sc1ccc([N+](=O)[O-])cc1 | 457 µM | – | 171 µM | 0.374 | – |
| COc1ccccc1NC(=O)c1c(NCCN)cccc1Sc1ccc([N+](=O)[O-])cc1 | 45.4 µM | – | – | – | – |
| COc1ccccc1NC(=O)c1c(Sc2ccc([N+](=O)[O-])cc2)cccc1N1CCOCC1 | 242 µM | – | – | – | – |
| COc1ccccc1NC(=O)c1c(NS(=O)(=O)c2ccccc2)cccc1Sc1ccc([N+](=O)[O-])cc1 | 187 µM | – | – | – | – |
| COc1ccccc1NC(=O)c1c(NCCN)cccc1S(=O)(=O)c1ccc([N+](=O)[O-])cc1 | 214 µM | – | 211 µM | 0.986 | – |
| CNc1cccc(S(=O)(=O)c2ccc([N+](=O)[O-])cc2)c1C(=O)Nc1ccccc1OC | 278 µM | – | 200 µM | – | – |
| COc1ccccc1NC(=O)c1c(NCCBr)cccc1Sc1ccc([N+](=O)[O-])cc1 | 221 µM | – | – | – | – |
| COc1ccccc1NC(=O)c1c(Sc2ccc([N+](=O)[O-])cc2)cccc1[N+](=O)[O-] | 235 µM | – | – | – | – |
| COc1ccccc1NC(=O)c1c(NCCO)cccc1S(=O)(=O)c1ccc([N+](=O)[O-])cc1 | 216 µM | – | 154 µM | 0.713 | – |
| COc1ccccc1NC(=O)c1cc(C(F)(F)F)ccc1Sc1ccc([N+](=O)[O-])cc1 | 223 µM | – | – | – | – |
| COc1ccccc1NC(=O)c1ccccc1Sc1ccc([N+](=O)[O-])cc1 | 263 µM | – | – | – | Active |
| CNc1ccc(Sc2ccc([N+](=O)[O-])cc2)c(C(=O)Nc2ccccc2OC)c1 | 240 µM | – | 302 µM | 1.26 | – |
| COc1ccccc1NC(=O)c1cc([N+](=O)[O-])ccc1Sc1ccc([N+](=O)[O-])cc1 | 235 µM | – | – | – | – |
| COc1ccccc1NC(=O)c1cc(F)ccc1Sc1ccc([N+](=O)[O-])cc1 | 249 µM | – | 502 µM | 2.02 | – |
| COc1ccccc1NC(=O)c1c(N(C)C)cccc1S(=O)(=O)c1ccc([N+](=O)[O-])cc1 | 226 µM | – | 439 µM | 1.94 | – |
| COc1ccccc1NC(=O)c1c(NS(=O)(=O)c2ccccc2)cccc1S(=O)(=O)c1ccc([N+](=O)[O-])cc1 | 176 µM | – | – | – | – |

Now from value to compound, other results behind:

| EC50 [2] | solubility thermodynamic [4] | Structure (SMILES) | CC50 at 168 h [1] | Ratio CC50/EC50 [3] | inhibition [5] |
| --- | --- | --- | --- | --- | --- |
| 1.87 µM | – | COc1ccccc1NC(=O)c1c(N)cccc1Sc1ccc([N+](=O)[O-])cc1 | 387 µM | 207 | – |
| 1.46 µM | 120 µg/mL (≈ 209 µM) | COc1ccccc1NC(=O)c1c(NC(=O)C(N)Cc2ccccc2)cccc1S(=O)(=O)c1ccc([N+](=O)[O-])cc1 (stereo not given) | 216 µM | 148 | – |
| 18.3 µM | – | COc1ccccc1NC(=O)c1cc(Cl)ccc1Sc1ccc([N+](=O)[O-])cc1 | 483 µM | 26.4 | – |
| 54.7 µM | – | COc1ccccc1C(=O)Nc1nc(Cl)ncc1Sc1ccc([N+](=O)[O-])cc1 | 480 µM | 8.78 | – |
| 62.2 µM | – | COc1ccccc1NC(=O)c1sccc1Sc1ccc([N+](=O)[O-])cc1 | 472 µM | 7.59 | – |
| 41.8 µM | – | COc1ccccc1NC(=O)c1c(NCC(N)=O)cccc1Sc1ccc([N+](=O)[O-])cc1 | 35.5 µM | 0.849 | – |
| 147 µM | – | COc1ccccc1NC(=O)c1cccnc1Sc1ccc([N+](=O)[O-])cc1 | 525 µM | 3.57 | – |
| 51.2 µM | – | COc1ccccc1NC(=O)c1cscc1Sc1ccc([N+](=O)[O-])cc1 | 518 µM | 10.1 | – |
| 6.63 µM | – | COc1ccccc1NC(=O)c1cc(N)ccc1Sc1ccc([N+](=O)[O-])cc1 | – | – | – |
| 10.5 µM | – | COc1ccccc1NC(=O)c1c(N)cccc1[S+]([O-])c1ccc([N+](=O)[O-])cc1 (stereo not given) | 335 µM | 31.9 | – |
| 43.6 µM | – | COc1ccccc1NC(=O)c1c(NCCO)cccc1Sc1ccc([N+](=O)[O-])cc1 | 265 µM | 6.08 | – |
| 172 µM | – | COc1ccccc1NC(=O)c1c(NS(=O)(=O)c2ccc(C)cc2)cccc1S(=O)(=O)c1ccc([N+](=O)[O-])cc1 | – | – | – |
| 94.6 µM | – | COc1ccccc1NC(=O)c1c(N)cccc1Oc1ccc([N+](=O)[O-])cc1 | 202 µM | 2.14 | – |
| 30.6 µM | – | COc1ccccc1NC(=O)c1c(NS(=O)(=O)c2ccc(C)cc2)cccc1Sc1ccc([N+](=O)[O-])cc1 | 364 µM | 11.9 | – |
| 8.24 µM | – | COc1ccccc1NC(=O)c1c(Sc2ccc([N+](=O)[O-])cc2)cccc1N1CCNCC1 | 30.6 µM | 3.71 | – |
